High-throughput results deposited in PubChem BioAssay by several laboratories.
Rows were chosen to be rich in hits. Some 3.1% of all compounds tested hit in one or more screens of this group.
UHRF1 binding = human UHRF1 methylated DNA binding inhibitors; UHRF1 binding to methylated oligo, TR-FRET; inhibition, % at 4.4 µM; 0.75% of 370,000 active; AID 687016; in the data active means inhibition above about 21%;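 further: UHRF1 SRA domain binding a hemimethylated CpG hairpin DNA probe; 0% = median of test compound wells and 100% = reference inhibitor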
ATG4B inhibitor = ATG4B (human) cysteine protease inhibition | 0.51% of 340,000 active | ATG4B cleavage of LC3-PLA2, NBD-HPC fluorescence, 1 h | inhibition, % at 8.33 µM | Q9Y4P1 | AID 504462; in the data active means inhibition above about 40%
rCAG RNA binder = r(CAG) repeat RNA binding; inhibition, % at 3 µM; TO-PRO-1 dye displacement fluorescence; 1.3% of 370,000 active; AID 651821;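 active means inhibition above the plate cutoff, the mean of all test compounds on that plate plus 3 SD, cut at about 35% in these data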;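 further: 0% = DMSO alone and 100% = 100 µM mitoxantrone as full dye displacement; higher means more dye released from RNA so lower well fluorescence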
CSN deneddyl inh = blocks human CSN-mediated cullin deneddylation; Q92905; Purified CSN, SCF-Nedd8-OG deneddylation, fluorescence polarization; inhibition, % at 12.5 µM; 0.38% of 360,000 active; AID 651999;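 active means pattern-corrected inhibition above about 35%, with an unprinted fluorescence ratio check between 0.5 and 1.5, limit read from the data, passing the limit was not always enough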;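 further: 0% = enzyme with substrate and 100% = substrate without enzyme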
Target sequence (Q92905 whole entry, looked up, one chain of several): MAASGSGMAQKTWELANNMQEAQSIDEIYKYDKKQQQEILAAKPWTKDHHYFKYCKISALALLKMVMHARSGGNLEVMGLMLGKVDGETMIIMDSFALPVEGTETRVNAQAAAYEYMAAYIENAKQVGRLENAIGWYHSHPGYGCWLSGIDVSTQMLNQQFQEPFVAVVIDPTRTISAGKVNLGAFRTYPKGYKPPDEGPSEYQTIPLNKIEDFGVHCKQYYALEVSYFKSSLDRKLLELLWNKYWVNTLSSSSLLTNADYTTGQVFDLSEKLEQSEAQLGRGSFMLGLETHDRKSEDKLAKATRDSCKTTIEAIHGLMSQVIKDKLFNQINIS
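Assay system: purified human Csn5 enzyme expressed in HEK293T cells; measure: % inhibition; also added: SCFSkp2-Nedd8OG substrate at 10 nM final; technique: fluorescence polarization; times: reaction 90 min, room temperature; medium: Tris buffer pH 7.5, NaCl, DTT, Tween-20, trehalose, ovalbumin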
MBD2 DNA inh = blocks human MBD2 binding to methylated DNA | TR-FRET, MBD2 binding to methylated oligonucleotide | 0.31% of 370,000 active | inhibition, % at 4.4 µM | Q9UBB5 | AID 686964; in the data active means inhibition above about 13%
Target sequence (Q9UBB5 whole entry, looked up): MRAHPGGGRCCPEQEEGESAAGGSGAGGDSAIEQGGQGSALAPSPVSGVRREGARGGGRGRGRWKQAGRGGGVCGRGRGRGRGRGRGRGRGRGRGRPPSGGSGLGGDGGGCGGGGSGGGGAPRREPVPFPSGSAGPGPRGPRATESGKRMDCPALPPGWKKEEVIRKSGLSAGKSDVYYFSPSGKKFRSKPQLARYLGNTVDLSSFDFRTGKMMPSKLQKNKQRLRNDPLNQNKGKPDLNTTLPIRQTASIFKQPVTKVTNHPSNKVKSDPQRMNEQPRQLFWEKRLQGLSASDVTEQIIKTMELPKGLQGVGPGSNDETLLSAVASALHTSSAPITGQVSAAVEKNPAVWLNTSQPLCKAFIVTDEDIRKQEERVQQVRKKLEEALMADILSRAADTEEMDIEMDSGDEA
LEDGF integ inh = blocks HIV-1 LEDGF/p75-dependent DNA integration; AID 743269; TR-FRET IN-LEDGF/p75 DNA integration, Eu/Cy5; 0.64% of 370,000 active; inhibition, % at 3.7 µM;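 active means inhibition above the screen-wide mean plus 3 SD, cut at about 13% in these data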;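 further: signal is the Cy5 over europium emission ratio at 671 and 618 nm; 0% = plate median of compound wells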
rCAG bind conf = r(CAG) RNA repeat binding, confirmation. shares compounds with rCAG RNA binder. TO-PRO-1 dye displacement fluorescence. inhibition, % at 3 µM. 70% of 4,300 active. AID 652065;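 active means inhibition above a per-plate cutoff, the mean inhibition of sample wells plus 3 SD, cut at about 35% in these data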;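 further: loss of TO-PRO-1 fluorescence as compound displaces dye from 1x1 AA loop RNA; 0% = DMSO only wells and 100% = 100 µM mitoxantrone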
DNA CAG counter = DNA CAG dye complex inhibition counter-screen; d(CAG) DNA oligo TO-PRO-1 dye displacement, fluorescence; 94% of 4,300 active; inhibition, % at 3 µM; shares compounds with rCAG RNA binder;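 active means inhibition above its plate's cutoff, the mean test-well inhibition plus 3 SD, cut at about 4.8% in these data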;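 further: 0% = DNA dye mix with DMSO and 100% = 100 µM mitoxantrone; hits displace the dye from DNA and so lower well fluorescence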
DNA CAG DR = counter-screen for rCAG binders: inhibitors of DNA CAG TO-PRO-1 complex. shares compounds with rCAG RNA binder. DNA CAG/GTC duplex TO-PRO-1 dye displacement fluorescence. IC50, µM. 20% of 250 active. AID 686960; in the data active means IC50 below about 10 µM
Numbers without * were called inactive; i = inactive; nt = no result shown.

SMILES | UHRF1 binding | ATG4B inhibitor | rCAG RNA binder | CSN deneddyl inh | MBD2 DNA inh | LEDGF integ inh | rCAG bind conf | DNA CAG counter | others
CCCCCCCCCC(=O)O | -3 | -11 | 1 | 3 | 1 | 1 | nt | nt
CCN(CC)c1ccc(/C=C2/C(=O)c3ccc(C(=O)O)cc3C2=O)cc1 | -1 | 2 | 55* | 90 | -13 | 7 | 82* | 48*
CCc1ccc2[nH]c3nc(N/N=C/c4ccc(O)cc4O)nnc3c2c1 | -6 | 6 | 57* | 0 | -1 | -2 | 35* | 22*
CN(CC#CC1=CCCCC1)/C(N)=N/C(=O)OCc1ccccc1 | 0 | nt | 0 | nt | -4 | -1 | nt | nt
CCOC(=O)c1sc2nc(-c3ccco3)c3c(c2c1N)CC(C)(C)OC3 | 7 | 5 | 51* | 14 | -1 | 42* | 35* | 14*
COC(=O)[C@]12C[C@H](CC(=O)NCc3cccs3)C(=O)N(Cc3ccco3)C1=C[C@H](C1CCCC1)O[C@@H]2C | -3 | nt | 2 | nt | -1 | 1 | nt | nt
Cc1ccc(-c2cc(C(=O)Nc3ccc(S(=O)(=O)Nc4nccs4)cc3)c3ccccc3n2)c(C)c1 | -4 | 33 | 68* | 5 | -8 | 8 | 71* | 30* | DNA CAG DR=i
COc1ccc(S(=O)(=O)Nc2ccc(S(=O)(=O)Nc3nc(C)cc(C)n3)cc2)cc1OC | -2 | 2 | 5 | -1 | -1 | 1 | nt | nt
COc1ccc2c(c1)cc(C(=O)N/N=C/c1c(O)c(C(=O)O)cc3ccccc13)n2C | 2 | -6 | 91* | 18 | -2 | -3 | 89* | 68*
COc1ccc(S(=O)(=O)NCc2cccnc2)cc1NC(=O)c1ccccc1C | 0 | -1 | 66* | 24 | 2 | -1 | 59* | 34*
COc1cccc2sc(Nc3nnc(-c4ccc(F)cc4)o3)nc12 | -5 | -5 | 62* | 2 | 1 | -2 | 72* | 28* | DNA CAG DR=>30
O=C(O)c1ccc(NC(=O)c2cn(-c3ccccc3)nc2-c2cccc(Cl)c2)cc1 | -3 | 10 | 36* | 2 | 3 | 5 | 55* | 19*
COc1cc(/C=N/NC(=O)C(Cc2c[nH]c3ccccc23)NC(=O)OCc2ccccc2)cc([N+](=O)[O-])c1O (stereo unspecified) | -8 | 18 | 83* | -5 | -13 | 6 | 81* | 47*
CSCC[C@H](NC(=O)c1cc2c([nH]c3ccccc32)c(-c2ccccc2)n1)C(=O)O | 1 | 14 | 55* | -3 | 1 | -1 | 50* | 14*
O=C(CNC(=O)c1ccco1)NCC(c1ccco1)N1CCCCC1 (stereo unspecified) | -2 | -4 | 3 | 1 | -5 | -1 | nt | nt
O[C@H](COc1cc(F)cc(F)c1)CN1CCC(C(O)(c2ccccc2)c2ccccc2)CC1 | -1 | nt | 2 | nt | 0 | -5 | nt | nt
CC(=O)c1c(C)[nH]c(C(=O)Nc2ccccc2C)c1C | 0 | nt | nt | nt | 3 | -1 | nt | nt
COc1ccc2c(c1)CN1CN(Cc3ccc(F)cc3)S(=O)(=O)CC21 (stereo unspecified) | -4 | nt | 3 | nt | -8 | 5 | nt | nt
O=C(CSc1cc([N+](=O)[O-])cc(S(=O)(=O)Cc2ccccc2)c1)NC1CC1 | 0 | -11 | 56* | -2 | -3 | 1 | 5 | 5.6*
CC1(C)CC[C@]2(C(=O)O[C@@H]3OC(CO)[C@@H](O)[C@H](O)[C@H]3O)CC[C@]3(C)C(=CCC4[C@@]5(C)CC[C@H](O[C@@H]6OC(C(=O)O)[C@@H](O)[C@H](O)[C@H]6O)C(C)(C)C5CC[C@]43C)[C@@H]2C1 (stereo partly specified) | 1 | -3 | 46* | -1 | 0 | 16* | 45* | 12* | DNA CAG DR=>30
O=C(c1cc(COc2ccc(F)cc2Cl)on1)N1CCCC(c2ccccc2)C1 (stereo unspecified) | -1 | 34 | -3 | -1 | 2 | 0 | nt | nt
COc1ccc2nc(N3C(=O)C(O)=C(C(=O)c4ccco4)C3c3ccccc3OC)sc2c1 (stereo unspecified) | -2 | -1 | 39* | 2 | 0 | -3 | 57* | 21*
Cc1ccc(NC(=O)Nc2nc(-c3ccc(C)s3)cs2)cc1 | 0 | -9 | 52* | 2 | -5 | -1 | 17 | 21*
COc1ccc2c(c1)CCCN2C(=O)C1CCCN(S(=O)(=O)c2ccccc2)C1 (stereo unspecified) | 0 | nt | 1 | nt | 2 | 3 | nt | nt
COc1cc([C@@H]2CC=C(C(=O)O)[C@H](c3ccc(Cl)cc3)N2S(=O)(=O)c2ccc(C)cc2)cc(OC)c1OC | 0 | 7 | 35* | -1 | 0 | 2 | 34 | 7.6*
SMILES | UHRF1 binding | ATG4B inhibitor | rCAG RNA binder | CSN deneddyl inh | MBD2 DNA inh | LEDGF integ inh | rCAG bind conf | DNA CAG counter | others
CC(C)c1ccc(C2c3[nH]c4ccccc4c3C[C@H]3C(=O)N(c4ccccc4C(=O)N4CCC(C(=O)O)CC4)C(=O)N23)cc1 (stereo partly specified) | -1 | 7 | 42* | -1 | 0 | 3 | 61* | 21*
C/C(=N\Nc1cccc(C(=O)O)c1)c1ccc(Cl)s1 | 19 | 19 | 42* | 2 | 9 | 6 | 21 | 4
COc1ccccc1NS(=O)(=O)c1cccc(C(=O)NN)c1 | 0 | -3 | 11 | -2 | 7 | 0 | nt | nt
CC(C)(C)c1ccc(S(=O)(=O)NC(=O)C2(C)CCN2C(=O)Cc2cccc3ccccc23)cc1 (stereo unspecified) | -1 | nt | 71* | 1 | 0 | 0 | 62* | 25*
C=CCn1c(SCC(=O)Nc2ccccc2-c2ccccc2)nnc1-c1ccc(Cl)cc1 | 4 | nt | 5 | nt | 3 | 3 | nt | nt
CC(C(=O)Nc1cccc([N+](=O)[O-])c1)[n+]1ccccc1 (stereo unspecified) | 1 | -6 | 2 | -3 | -1 | -5 | nt | nt
COc1cc(/C=C/C(=O)Nc2ccc(S(=O)(=O)Nc3onc(C)c3C)cc2)cc(OC)c1OC | -2 | -9 | 53* | -3 | -8 | 1 | 51* | 19*
Cc1ccc(NC(=O)/C(=C\c2ccco2)NC(=O)c2ccco2)cc1 | -1 | 5 | 18 | 10 | -6 | 1 | nt | nt
O=C(CCCC1=NS(=O)(=O)c2ccccc2N1)N1CCN(c2ccccc2Cl)CC1 | -1 | nt | 2 | nt | -1 | 0 | nt | nt
CCOc1cc(/C=C2\SC(=N)N(c3nccs3)C2=O)ccc1OCCN1CCOCC1 | -4 | -3 | 38* | -2 | -3 | -3 | 37* | 11*
CCOc1ccc(-n2c(SCC(=O)Nc3ccc(S(=O)(=O)Nc4cc(C)nc(C)n4)cc3)nnc2-c2ccc(OC)cc2)cc1 | 0 | nt | 41* | nt | -2 | -4 | 44* | 15*
NC(c1csc(NC(=O)Nc2ccccc2Cl)n1)C1CCCCC1 (stereo unspecified) | -1 | nt | 23 | 6 | 3 | -3 | nt | nt
